Laboratory results from ChEMBL document CHEMBL3817733, “Discovery of a novel small molecule agonist scaffold for the APJ receptor” (Bioorg Med Chem, 2016).
The source made the active and inactive calls. The calls are words filed in the database; no cut-off is given here.

How the values were obtained:
Apelin receptor [1] = biological target: T1, Apelin receptor (Homo sapiens, UniProt P35414); experiment: Agonist activity at human APJ receptor expressed in cells c-expressing Galphaq16 assessed as calcium mobilization by FLIPR assay; assay type: functional, cell-based
T1 sequence (P35414 whole entry): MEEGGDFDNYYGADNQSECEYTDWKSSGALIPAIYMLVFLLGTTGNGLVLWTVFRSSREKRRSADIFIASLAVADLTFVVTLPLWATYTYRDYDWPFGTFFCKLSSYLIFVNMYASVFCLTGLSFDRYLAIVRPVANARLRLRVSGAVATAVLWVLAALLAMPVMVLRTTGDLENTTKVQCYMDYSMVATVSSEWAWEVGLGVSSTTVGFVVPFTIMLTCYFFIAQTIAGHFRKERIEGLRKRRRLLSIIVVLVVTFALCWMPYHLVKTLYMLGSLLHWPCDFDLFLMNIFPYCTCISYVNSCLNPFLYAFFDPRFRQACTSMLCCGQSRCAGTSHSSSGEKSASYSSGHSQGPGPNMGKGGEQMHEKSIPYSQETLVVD
Outline: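 Human APJ-Gαq16 stable cells lifted non-enzymatically, plated 30,000/well, grown 24 h at 37 C to confluence. Loaded with Calcium 5 dye in HBSS with 20 mM HEPES, 1% BSA, 10 µM probenecid, 1 h at 37 C. FLIPR Tetra read ~17 sec baseline, then added agonist at 10x; pyr-apelin-13 as reference.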

Apelin receptor [2] = biological target: T1, Apelin receptor; experiment: Displacement of [125I]-apelin13 from human APJ receptor expressed in CHOK1 cell membranes after 2 hrs by scintillation counting; set-up: species or system CHO-K1
[3] = biological target: T2, Neurotensin receptor type 2 (Rattus norvegicus, UniProt Q63384); experiment: (§1) Partial agonist activity at rat NTS2 receptor expressed in CHOK1 cells assessed as calcium mobilization by FLIPR assay; assay type: functional, cell-based, CHO-K1
T2 sequence (Q63384 whole entry): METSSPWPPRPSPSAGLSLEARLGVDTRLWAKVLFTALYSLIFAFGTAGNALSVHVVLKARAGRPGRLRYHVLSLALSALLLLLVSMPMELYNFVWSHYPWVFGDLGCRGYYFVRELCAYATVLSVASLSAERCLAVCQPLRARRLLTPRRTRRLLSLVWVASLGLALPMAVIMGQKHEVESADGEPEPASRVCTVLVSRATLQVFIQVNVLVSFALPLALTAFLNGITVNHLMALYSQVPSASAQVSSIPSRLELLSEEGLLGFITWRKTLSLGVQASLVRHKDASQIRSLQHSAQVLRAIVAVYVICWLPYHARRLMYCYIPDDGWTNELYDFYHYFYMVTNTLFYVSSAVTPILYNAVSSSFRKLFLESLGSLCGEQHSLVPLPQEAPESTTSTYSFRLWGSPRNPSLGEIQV

[4] = biological target: T3, Neurotensin receptor type 2 (Rattus norvegicus) (UniProt Q63384); experiment: as §1; assay type: functional, cell-based; conditions: CHO-K1
T3 sequence (whole entry): T2 sequence (Q63384 whole entry)

[5] = biological target: Neurotensin receptor type 1 (Rattus norvegicus) (UniProt P20789); experiment: Agonist activity at rat NTS1 receptor expressed in CHOK1 cells assessed as calcium mobilization by FLIPR assay; assay type: functional, cell-based; conditions: CHO-K1
Neurotensin receptor type 1 (Rattus norvegicus), sequence (P20789 whole entry): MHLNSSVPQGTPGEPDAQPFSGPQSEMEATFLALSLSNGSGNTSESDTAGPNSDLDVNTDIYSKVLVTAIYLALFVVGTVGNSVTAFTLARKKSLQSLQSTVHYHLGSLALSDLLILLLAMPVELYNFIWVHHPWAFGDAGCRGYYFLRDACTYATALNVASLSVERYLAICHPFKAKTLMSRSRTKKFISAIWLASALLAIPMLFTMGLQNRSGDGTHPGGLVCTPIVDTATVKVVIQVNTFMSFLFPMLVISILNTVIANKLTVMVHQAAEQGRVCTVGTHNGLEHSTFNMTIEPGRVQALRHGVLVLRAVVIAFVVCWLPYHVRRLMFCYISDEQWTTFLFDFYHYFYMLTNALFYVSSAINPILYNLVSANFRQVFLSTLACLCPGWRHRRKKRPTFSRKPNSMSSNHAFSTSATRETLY

[6] = biological target: Neurotensin receptor type 1 (Rattus norvegicus) (UniProt P20789); experiment: Antagonist activity against rat NTS1 receptor expressed in CHOK1 cells assessed as calcium mobilization by FLIPR assay; assay type: functional, cell-based; conditions: CHO-K1

Structure (SMILES)	EC50 (Apelin receptor [1]) [µM]	further results
COc1cccc(OC)c1-c1cc(C(=O)N[C@@H](CCCCNC(=O)OC(C)(C)C)C(=O)O)nn1-c1ccc(F)cc1	> 30	–
COc1cccc(OC)c1-c1cc(C(=O)Nc2ccccc2C(=O)O)nn1-c1ccc(F)cc1	> 30	–
Cc1cc(C(=O)N[C@H](C(=O)O)C2CCCCC2)nn1-c1ccc(F)cc1	> 30	–
COc1cccc(OC)c1-c1cc(C(=O)N[C@H](C(=O)O)C(C)C)nn1-c1ccc(F)cc1	> 30	–
COc1cccc(OC)c1-c1cc(C(=O)N[C@H](CC(=O)O)CC(C)C)nn1-c1ccc(F)cc1	9.4	Ki (Apelin receptor [2]): 0.6 µM
COc1cccc(OC)c1-c1cc(C(=O)N[C@@H](C(=O)O)C2CCCCC2)nn1-c1ccc(F)cc1	> 30	–
COc1cccc(OC)c1-c1cc(C(=O)N[C@@H](CC(C)C)C(=O)O)nn1-c1ccc(F)cc1	> 30	–
COc1cccc(OC)c1-c1cc(C(=O)N[C@H](C(=O)O)c2ccccc2)nn1-c1ccc(F)cc1	> 30	–
COc1cccc(OC)c1-c1cc(C(=O)NC2(C(=O)O)C3CC4CC(C3)CC2C4)nn1-c1ccc(F)cc1 (configuration not stated)	> 30	–
COc1cccc(OC)c1-c1cc(C(=O)N[C@@H](CCC(N)=O)C(=O)O)nn1-c1ccc(F)cc1	> 30	–
COc1cccc(OC)c1-c1cc(C(=O)N[C@@H](CCC2CCCCC2)CC(=O)O)nn1-c1ccc(F)cc1	–	EC50 [3]: 3.41 µM; Emax [4]: 23%; Activity [5]: inactive; Activity [6]: inactive
O=C(N[C@H](C(=O)O)C1CCCCC1)c1cc(-c2c(O)cccc2O)n(-c2ccc(F)cc2)n1	> 30	–
COc1cccc(OC)c1-c1cc(C(=O)N[C@H](C(=O)NCC(=O)O)C2CCCCC2)nn1-c1ccc(F)cc1	> 30	–
COC(=O)[C@@H](NC(=O)c1cc(-c2c(OC)cccc2OC)n(-c2ccc(F)cc2)n1)C1CCCCC1	> 30	–
COc1cccc(OC)c1-c1cc(C(=O)NC(CC(=O)O)C2CCCCC2)nn1-c1ccc(F)cc1 (single isomer, unassigned)	–	Emax [4]: 57%; Activity [5]: inactive; Activity [6]: inactive
COc1cccc(OC)c1-c1cc(C(=O)N[C@H](C(=O)O)C2CCCCC2)n(-c2ccc(F)cc2)n1	> 30	–
COc1cccc(O)c1-c1cc(C(=O)N[C@H](C(=O)O)C2CCCCC2)nn1-c1ccc(F)cc1	> 30	–
COc1cccc(OC)c1-c1cc(C(=O)NCC2CCCCC2)nn1-c1ccc(F)cc1	> 30	–
COc1cccc(OC)c1-c1cc(C(=O)N[C@@H](CCCCN)C(=O)O)nn1-c1ccc(F)cc1	> 30	–
COc1cccc(OC)c1-c1cc(C(=O)N[C@@H](Cc2ccccc2)C(=O)O)nn1-c1ccc(F)cc1	> 30	–

Second part, led by results:

EC50 (Apelin receptor [1]) [µM]	Structure (SMILES)	further results
> 30	COC(=O)CNC(=O)[C@@H](NC(=O)c1cc(-c2c(OC)cccc2OC)n(-c2ccc(F)cc2)n1)C1CCCCC1	–
> 30	COc1cccc(OC)c1-c1cc(C(=O)N[C@H](C(=O)N(C)C)C2CCCCC2)nn1-c1ccc(F)cc1	–
> 30	O=C(N[C@H](C(=O)O)C1CCCCC1)c1cc(-c2ccccc2)n(-c2ccc(F)cc2)n1	–
> 30	COc1cccc(OC)c1-c1cc(C(=O)N[C@H]2CC[C@H](C(=O)O)CC2)nn1-c1ccc(F)cc1	–
> 30	COc1cccc(OC)c1-c1cc(C(=O)N2CC[C@H](C(=O)O)C2)nn1-c1ccc(F)cc1	–
> 30	COc1cccc(OC)c1-c1cc(C(=O)N[C@H](C(N)=O)C2CCCCC2)nn1-c1ccc(F)cc1	–
> 30	COc1cccc(OC)c1-c1cc(C(=O)N[C@H](C(=O)NCc2ccccc2)C2CCCCC2)nn1-c1ccc(F)cc1	–
> 30	COc1cccc(OC)c1-c1cc(C(=O)N[C@H](C(=O)NO)C2CCCCC2)nn1-c1ccc(F)cc1	–
3	COc1cccc(OC)c1-c1cc(C(=O)N[C@@H](CCc2ccccc2)CC(=O)O)nn1-c1ccc(F)cc1	Ki (Apelin receptor [2]): 3 µM
> 30	COc1cccc(OC)c1-c1cc(C(=O)NC2(C(=O)O)CCCCC2)nn1-c1ccc(F)cc1	–
